As usually defined, the ED50 is the dose that gives a 50% effect, or the effect in half of the subjects. A lower ED50 goes with an effect at a small dose. As a reminder, the LD50 is the dose expected to kill half of the subjects tested.

Where only a bound is given, the exact number is not on record here.

Series [1] relates to Mus musculus. Put plainly: ED50 value was evaluated for analgesic activity by phenylquinone -induced writhing test in mice on peroral administration. It counts as functional. As to conditions: po. The method, boiled down:
(§1)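 Female ddN mice, 5 to 15 per dose, given drug orally in 0.5% aqueous tragacanth. Writhing was induced by ip phenylquinone (0.03%), and writhes were counted over 15 min.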
In general terms: In writhing tests, fewer writhes than in controls are read as antinociception.

Series [2] has as its system Rattus norvegicus. Put plainly: ED50 value was evaluated for antiinflammatory activity by carrageenan-induced rat paw edema method (CPE) on peroral administration. It counts as functional. The settings on record: po. The gist of the method: (§2)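 Male Wistar rats, 5 to 10 per dose, 4 to 5 doses per drug, given orally in 0.5% aqueous tragacanth. Edema was induced by subcutaneous carrageenin into the left hind paw. A rat counted as positive at ≥25% inhibition versus vehicle at 3 h. ED50 with 95% confidence limits was calculated by Litchfield-Wilcoxon, after a screen at 80 mg/kg.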

The test system of series [3] is Mus musculus. Put plainly: ED50 value was evaluated for analgesic activity by phenylquinone -induced writhing test in mice on peroral administration; value may range from 20.6 to 66.0. It counts as functional. The settings on record: po. The gist of the method:
as §1

Series [4] has as its system Rattus norvegicus. Put plainly: ED50 value was evaluated for antiinflammatory activity by carrageenan-induced rat paw edema method (CPE) on peroral administration; value may range from 7.05 to 37.13. As to conditions: po. It counts as functional. The method, boiled down:
as §2
Background: The carrageenan paw model is a standard test of acute inflammation.

In series [5] the test system is Mus musculus. Put plainly: ED50 value was evaluated for analgesic activity by phenylquinone -induced writhing test in mice on peroral administration; value may range from 35.3 to 283. As to conditions: po. It counts as functional. The gist of the method: as §1
Series [6] has as its system Mus musculus. Put plainly: ED50 value was evaluated for analgesic activity by phenylquinone-induced writhing test in mice on peroral administration. Type of series: functional. The settings on record: po. The method, boiled down: as §1
The test system of series [7] is Rattus norvegicus. Put plainly: ED50 value was evaluated for antiinflammatory activity by carrageenan-induced rat paw edema method (CPE) on peroral administration; value may range from 12.71 to 51.24. It counts as functional. The settings on record: po. The method, boiled down: as §2
For series [8], the system named is Rattus norvegicus. Put plainly: ED50 value was evaluated for antiinflammatory activity by carrageenan-induced rat paw edema method (CPE) on peroral administration; value may range from 39.61 to 80.81. It counts as functional. The settings on record: po. The gist of the method: as §2
Series [9] concerns Rattus norvegicus. Put plainly: Evaluated for the UD50 value by gastric ulcer assay in rats on peroral administration of dose; value may range from 368-807. Type of series: functional, Stomach. The gist of the method:
(§3)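 Male Wistar rats fasted for 24 h were given a single oral dose in 0.5% aqueous tragacanth and killed 6 h later. Stomachs were inspected macroscopically. UD50 is the dose producing ulcers in 50% of rats, taken from each compound's regression line.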

The nature of series [10]: Evaluated for the acute lethal toxicity in mice on peroral administration of dose; value may range from 430 to 1236. Type of series: organism-based. The settings on record: mouse, in vivo, po. The method, boiled down:
(§4)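 Single oral dose, in 0.5% aqueous tragacanth, given to male Std:ddY mice. LD50 was derived from mortality over 7 days.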

Series [11] can be described thus: Ratio between UD50 and ED50 in carrageenan paw edema was determined. It counts as functional. The method, boiled down:
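Gastric UD50 (fasted male Wistar rats, single oral dose, stomach scored macroscopically at 6 h) was divided by oral CPE ED50 (male Wistar rats, paw carrageenin, ≥25% inhibition at 3 h, Litchfield-Wilcoxon).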

The subject of series [12] is Rattus norvegicus. Put plainly: Evaluated for the UD50 value by gastric ulcer assay in rats on peroral administration of dose; value ranges from 82.3-182. Type of series: functional, Stomach. The gist of the method: as §3
Series [13] concerns Mus musculus. Put plainly: ED50 value was evaluated for analgesic activity by phenylquinone -induced writhing test in ddN strain mice on peroral administration; value ranges from 32.7-76.20. Type of series: functional. As to conditions: po.
Series [14] has as its system Rattus norvegicus. Put plainly: ED50 value was evaluated for antiinflammatory activity by carrageenan-induced rat paw edema method (CPE) on peroral administration; value may range from 50.5 to 120.0. It counts as functional. The settings on record: po. The method, boiled down:
as §2

Series [15] can be described thus: Evaluated for the acute lethal toxicity in mice on peroral administration of dose; value may range from 1539 to 2362. It counts as organism-based. The settings on record: mouse, in vivo, po. The method, boiled down:
as §4

Series [16] relates to Rattus norvegicus. Put plainly: Evaluated for the UD50 value by gastric ulcer assay in rats on peroral administration of dose. It counts as functional, Stomach. The gist of the method:
as §3

For series [17], the system named is Rattus norvegicus. Put plainly: ED50 value was evaluated for antiinflammatory activity by carrageenan-induced rat paw edema method (CPE) on peroral administration; value may range from 3.87 to 25.90. Type of series: functional. As to conditions: po. The gist of the method: as §2

On to `Cc1cc(Nc2ccc(CC(=O)O)cc2)ncn1`, for which the ED50 was over 100 mg/kg in series [1] and over 80 mg/kg in series [2].

On to `Cc1cccc(Nc2ccc(C(C)C(=O)O)cc2)n1` (stereo not drawn), for which the ED50 is over 100 mg/kg in series [1] and over 80 mg/kg in [2].

Turning to `Cc1ccnc(Nc2ccc(C(C)C(=O)O)cc2)c1` (stereo not drawn), the ED50 in series [1] was over 100 mg/kg; in series [2] it was over 80 mg/kg.

For the molecule `CC(C(=O)O)c1ccc(Nc2ccc(Cl)cn2)cc1` (stereo not drawn), the ED50 in [1] was at least 100 mg/kg; in series [2], at least 80 mg/kg.

On to `CC(C(=O)O)c1ccc(Nc2ccccn2)cc1Cl` (stereo not drawn), for which the 50% effective dose (ED50) in [1] was at least 100 mg/kg; in series [2], at least 80 mg/kg.

Turning to `Cc1cc(C(C)C(=O)O)ccc1Nc1ccccn1` (stereo not drawn), the figures for the ED50 in [3] and in series [2] were 36.9 mg/kg and 16.8 mg/kg, respectively.

For `CC(C(=O)O)c1ccc(Nc2ccc3ccccc3n2)cc1` (stereo not drawn), the ED50 is at least 100 mg/kg in [1] and over 80 mg/kg in [2].

With `O=C(O)Cc1ccc(Nc2ccccn2)cc1`, the ED50 in series [4] is 15.8 mg/kg; in series [1], over 100 mg/kg.

Regarding `CC(C(=O)O)c1ccc(Nc2ccc(Br)cn2)cc1` (stereo not drawn), the ED50 in series [5] was 100 mg/kg; in [2], at least 80 mg/kg.

Consider `CSc1nccc(Nc2ccc(CC(=O)O)cc2)n1`, for which the ED50 was over 100 mg/kg in series [6] and over 80 mg/kg in series [2].

With `Cc1ccc(Nc2ccc(C(C)C(=O)O)cc2)nc1` (stereo not drawn), the figures for the ED50 in series [1] and in series [2] were at least 100 mg/kg and at least 80 mg/kg, respectively.

Turning to `O=C(O)Cc1ccc(Nc2ccc3ccccc3n2)cc1`, the ED50 is at least 100 mg/kg in series [1] and over 80 mg/kg in series [2].

`CC(C(=O)O)c1ccc(Nc2ccccc2)cc1` (stereo not drawn): the ED50 in series [7] is 25.5 mg/kg; in series [1], over 100 mg/kg.

As for `CC(C(=O)O)c1ccc(Nc2ccc([N+](=O)[O-])cn2)cc1` (stereo not drawn), the ED50 in series [8] is 56.6 mg/kg; in [1], at least 100 mg/kg.

In turn, `O=C(O)Cc1ccc(Nc2ccncc2)cc1` registered an ED50 in [2] of over 80 mg/kg.

Molecule `CC(C(=O)O)c1ccc(Nc2ccccn2)c(Cl)c1` (stereo not drawn) gave a UD50 in series [9] of 545 mg/kg. The LD50 in series [10] worked out at 729 mg/kg. For the same molecule, the Ratio in series [11] was 41.6.

As for `CC(C)Cc1ccc(C(C)C(=O)O)cc1` (stereo not drawn) [IBUPROFEN], the UD50 in series [12] was 124.6 mg/kg. In series [13], this molecule came in with an ED50 of 50 mg/kg.

Turning to `CC(C(=O)O)c1ccc(Nc2ccncc2)cc1` (stereo not drawn), the ED50 was at least 100 mg/kg in series [1] and over 80 mg/kg in series [2].

In the case of `CC(C(=O)O)c1cccc(Nc2ccccn2)c1` (stereo not drawn), the figures for the ED50 in [1] and in series [14] were over 100 mg/kg and 77.9 mg/kg, respectively.

`CC(C(=O)O)c1ccc(Nc2ccccn2)cc1` (stereo not drawn) yielded an LD50 in series [15] of 1910 mg/kg. This molecule gave a UD50 in series [16] of over 640 mg/kg. The same molecule had an ED50 in series [17] of 10 mg/kg. Also, in series [11], the Ratio was over 64.

For `Cc1cccnc1Nc1ccc(C(C)C(=O)O)cc1` (stereo not drawn), the results for the ED50 in series [1] and in [2] were at least 100 mg/kg and at least 80 mg/kg, respectively.

On to `O=C(O)Cc1cccc(Nc2ccccn2)c1`, for which the results for the ED50 in series [1] and in [2] were at least 100 mg/kg and over 80 mg/kg, respectively.

As to `Cc1cc(Nc2ccc(C(C)C(=O)O)cc2)ncn1` (stereo not drawn), the results for the ED50 in series [1] and in series [2] were at least 100 mg/kg and over 80 mg/kg, respectively.

Values taken from ChEMBL document CHEMBL1122326, “Nonsteroidal antiinflammatory agents. 2. [(Heteroarylamino)phenyl]alkanoic acids” (J Med Chem, 1983).
